Experimental data collected from several papers.
Compare with care: the assays were run in different laboratories.
Target: Vasopressin V1a receptor (AVPR1A, Homo sapiens, UniProt P37288)

SMILES | read-out | technique | tested at | endpoint | value
c1ccc(C(NCCNC(c2ccccc2)c2ccccc2)c2ccccc2)cc1 | cell-free assay | – | 10 µM | inhibition | -1%
Nc1ncc(-c2nc(N3CCOCC3)nc(N3CCOCC3)n2)c(C(F)F)n1 | cell-free assay | radioligand | 10 µM | remaining signal | 104%
CCN(CC)CCCC[C@H](NC(=O)[C@H](CC(C)C)NC(=O)[C@H](C)NC(=O)[C@H](Cc1ccccc1)NC(=O)c1ccc(C(C)(C)C)cc1)C(=O)N[C@@H](CO)C(=O)OC | ligand displacement | radioligand | 10 µM | remaining binding | 14.6%
O=C(Nc1cccnn1)N1CCN([C@@H]2CCOc3cc(C(F)(F)F)ccc32)CC1 | ligand displacement | – | 20 µM | inhibition | 5%
COCc1c(-c2cc3cc(C)cc(OC)c3s2)c2c(N)ncnn2c1CN1CCNC(=O)C1 | ligand displacement | radioligand | 10 µM | inhibition | -11%
Clc1ccc2c(C3CCN(CCc4c[nH]c5ccccc45)CC3)c[nH]c2c1 | ligand displacement | radioligand | 10 µM | inhibition | 2%
C[C@H](C(=O)N[C@H]1COc2ccccc2[C@@H]1S(C)(=O)=O)c1ccc(F)cc1 | cell-free assay | – | 10 µM | inhibition | -23%
CN(CCN1CCC(OC(=O)Nc2ccccc2-c2ccccc2)CC1)C(=O)c1ccc(CN2CCC(C(N)=O)CC2)cc1 | ligand displacement | radioligand | 1 µM | inhibition | 5%
COc1ccc(S(=O)(=O)N2CCCCC2)cc1C | ligand displacement | radioligand | 10 µM | inhibition | < 30%
